Results as given in ChEMBL document CHEMBL4130549, “Synthesis and bioactivities study of new antibacterial peptide mimics: The dialkyl cationic amphiphiles” (Eur J Med Chem, 2018).
The source made the active and inactive calls. No cut-off for these calls is given here.

Key:
[1] = test system: Staphylococcus aureus; assay: Induction of cytoplasmic membrane depolarization in Staphylococcus aureus ATCC 29213 at 20 ug/ml measured every 2 mins for 12 mins by diSC35 staining based fluorescence assay; format: functional, organism-based
Procedure, shortened: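 Mid-log cells (4–6 h) pelleted, washed and resuspended (~10^8 CFU/mL) in PBS for S. aureus, or in 5 mM HEPES, 5 mM glucose and 100 mM KCl (1:1:1) for E. coli. Preloaded with diSC35 (10 µM, 50 µL), 30 min for S. aureus and 40 min plus EDTA (200 µM, 50 µL) for E. coli. Baseline read 8 min (ex 622/em 670 nm), then compound added to 20 µg/mL final and read every 2 min for 12 min. Water control.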

[2] = test system: Klebsiella pneumoniae; assay: Antibacterial activity against carbapenemase-producing Klebsiella pneumoniae isolate K10 after 16 to 20 hrs by broth microdilution method; format: functional
Procedure, shortened: (§1)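 Broth microdilution per CLSI in cation-adjusted Mueller-Hinton broth; 4-6 h cultures (~10⁸ CFU/mL) diluted to ~10⁶ CFU/mL and mixed 1:1 with twofold dilutions of water-dissolved compound (256 to 0.5 µg/mL). Incubated 16-20 h at 37 °C; MIC read visually. Each concentration run in duplicate, whole experiment repeated at least twice. MRSA, KPC and NDM-1 strains were clinical isolates.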

[3] = test system: Salmonella enterica; assay: Antibacterial activity against Salmonella enterica after 16 to 20 hrs by broth microdilution method; format: functional; procedure, shortened: as §1
[4] = test system: Staphylococcus aureus; assay: Bactericidal activity against methicillin-resistant Staphylococcus aureus after 20 to 24 hrs by broth microdilution method; format: functional
Procedure, shortened: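 For MBC, 20 µL from wells of the broth microdilution MIC plate showing little or no turbidity was plated on agar and incubated 20-24 h at 37 °C. MBC was the lowest concentration giving no colonies.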

[5] = test system: Staphylococcus aureus; assay: Antibacterial activity against methicillin-resistant Staphylococcus aureus isolate M4 after 16 to 20 hrs by broth microdilution method; format: functional
Procedure, shortened: (§2)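 CLSI broth microdilution in cation-adjusted Mueller-Hinton broth. A 4-6 h culture was diluted to about 10⁶ CFU/mL and mixed 1:1 with twofold compound dilutions (256–0.5 µg/mL before mixing) prepared from aqueous stocks. Plates were incubated at 37 °C for 16-20 h. Each concentration was tested in duplicate, and the experiment was repeated at least twice.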

[6] = test system: Staphylococcus aureus; assay: Antibacterial activity against methicillin-resistant Staphylococcus aureus isolate M9 after 16 to 20 hrs by broth microdilution method; format: functional; procedure, shortened: as §2
[7] = test system: Enterobacteriaceae; assay: Antibacterial activity against NDM-1-producing Enterobacteriaceae isolate N5 after 16 to 20 hrs by broth microdilution method; format: functional; procedure, shortened: as §1
[8] = test system: Enterobacteriaceae; assay: Antibacterial activity against NDM-1-producing Enterobacteriaceae after 16 to 20 hrs by broth microdilution method; format: functional; procedure, shortened: as §1
[9] = test system: Staphylococcus aureus; assay: Antibacterial activity against methicillin-resistant Staphylococcus aureus isolate M3 after 16 to 20 hrs by broth microdilution method; format: functional; procedure, shortened: as §2
[10] = test system: Klebsiella pneumoniae; assay: Antibacterial activity against carbapenemase-producing Klebsiella pneumoniae isolate K6 after 16 to 20 hrs by broth microdilution method; format: functional; procedure, shortened: as §1
[11] = test system: Enterobacteriaceae; assay: Antibacterial activity against NDM-1-producing Enterobacteriaceae isolate N2 after 16 to 20 hrs by broth microdilution method; format: functional; procedure, shortened: as §1
[12] = test system: Escherichia coli; assay: Induction of inner membrane permeabilization in Escherichia coli ATCC 25922 at 20 ug/ml measured every 2 mins for 12 mins by propidium iodide staining based fluorescence assay; format: functional, organism-based
Procedure, shortened: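 Mid-log cells (~10^8 CFU/mL) pre-incubated with propidium iodide (10 µM, 50 µL), 30 min for S. aureus and 40 min for E. coli. Fluorescence (ex 535/em 617 nm) read for 8 min, then compound added to 20 µg/mL final and monitored every 2 min for 12 min. Water-treated control.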

[13] = test system: Klebsiella pneumoniae; assay: Antibacterial activity against carbapenemase-producing Klebsiella pneumoniae isolate K2 after 16 to 20 hrs by broth microdilution method; format: functional; procedure, shortened: as §1
[14] = test system: Staphylococcus aureus; assay: Ratio of MBC for methicillin-resistant Staphylococcus aureus in presence of 50% serum to MBC for methicillin-resistant Staphylococcus aureus; format: functional
Procedure, shortened: (§3)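 MRSA at 10⁵ CFU/mL in 50% Mueller-Hinton broth plus 50% sheep serum, plasma or defibrinated whole blood. Serum and plasma were separated by centrifugation at 3,500 rpm for 10 min. Aqueous compound dilutions (512–4 µg/mL before mixing) were combined 1:3 with the suspension and incubated 20-24 h at 37 °C. Wells were plated on Mueller-Hinton agar for a further 20-24 h; MBC was taken as no colonies.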

[15] = test system: Klebsiella pneumoniae; assay: Antibacterial activity against carbapenemase-producing Klebsiella pneumoniae isolate K7 after 16 to 20 hrs by broth microdilution method; format: functional; procedure, shortened: as §1
[16] = test system: Klebsiella pneumoniae; assay: Antibacterial activity against carbapenemase-producing Klebsiella pneumoniae isolate K3 after 16 to 20 hrs by broth microdilution method; format: functional; procedure, shortened: as §1
[17] = test system: Staphylococcus aureus; assay: Antibacterial activity against methicillin-resistant Staphylococcus aureus after 16 to 20 hrs by broth microdilution method; format: functional; procedure, shortened: as §2
[18] = test system: Staphylococcus aureus; assay: Bactericidal activity against Staphylococcus aureus after 20 to 24 hrs using compounds preincubated with 50% plasma for 3 to 6 hrs by broth microdilution method
[19] = test system: Escherichia coli; assay: Antibacterial activity against Escherichia coli ATCC 25922 after 16 to 20 hrs by broth microdilution method; format: functional; procedure, shortened: as §1
[20] = test system: Staphylococcus aureus; assay: Antibacterial activity against methicillin-resistant Staphylococcus aureus isolate M8 after 16 to 20 hrs by broth microdilution method; format: functional; procedure, shortened: as §2
[21] = test system: Staphylococcus aureus; assay: Bactericidal activity against methicillin-resistant Staphylococcus aureus after 20 to 24 hrs in presence of 50% blood by broth microdilution method; format: functional, organism-based; procedure, shortened: as §3
[22] = test system: Staphylococcus aureus; assay: Antibacterial activity against methicillin-resistant Staphylococcus aureus isolate M1 after 16 to 20 hrs by broth microdilution method; format: functional; procedure, shortened: as §2
[23] = test system: Staphylococcus aureus; assay: Antibacterial activity against Staphylococcus aureus ATCC 29213 after 16 to 20 hrs by broth microdilution method; format: functional; procedure, shortened: as §2
[24] = test system: Staphylococcus aureus; assay: Ratio of MBC for methicillin-resistant Staphylococcus aureus in presence of 50% blood to MBC for methicillin-resistant Staphylococcus aureus; format: functional; procedure, shortened: as §3
[25] = test system: Klebsiella pneumoniae; assay: Antibacterial activity against carbapenemase-producing Klebsiella pneumoniae after 16 to 20 hrs by broth microdilution method; format: functional; procedure, shortened: as §1
[26] = test system: Klebsiella pneumoniae; assay: Antibacterial activity against carbapenemase-producing Klebsiella pneumoniae isolate K4 after 16 to 20 hrs by broth microdilution method; format: functional; procedure, shortened: as §1
[27] = test system: Enterobacteriaceae; assay: Antibacterial activity against NDM-1-producing Enterobacteriaceae isolate N6 after 16 to 20 hrs by broth microdilution method; format: functional; procedure, shortened: as §1
[28] = test system: Staphylococcus aureus; assay: Antibacterial activity against methicillin-resistant Staphylococcus aureus isolate M5 after 16 to 20 hrs by broth microdilution method; format: functional; procedure, shortened: as §2
[29] = Hemolytic activity in sheep RBC after 1 hr; format: ADME, cell-based, Ovis aries, Erythrocyte; settings: sheep red blood cells (erythrocytes)
Procedure, shortened: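 Sheep RBCs suspended at 5% in PBS; 150 µL added to 50 µL compound dilutions (5120 to 10 µg/mL series). Incubated 1 h at 37 °C, then centrifuged; supernatant absorbance read at 540 nm. Lysis (%) = (A−A0)/(Atotal−A0)×100, with untreated 5% RBC as A0 and 0.1% Triton X-100 as total.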

[30] = test system: Staphylococcus aureus; assay: Antibacterial activity against methicillin-resistant Staphylococcus aureus isolate M7 after 16 to 20 hrs by broth microdilution method; format: functional; procedure, shortened: as §2
[31] = test system: Enterobacteriaceae; assay: Antibacterial activity against NDM-1-producing Enterobacteriaceae isolate N3 after 16 to 20 hrs by broth microdilution method; format: functional; procedure, shortened: as §1
[32] = test system: Enterobacteriaceae; assay: Antibacterial activity against NDM-1-producing Enterobacteriaceae isolate N8 after 16 to 20 hrs by broth microdilution method; format: functional; procedure, shortened: as §1
[33] = test system: Enterobacteriaceae; assay: Antibacterial activity against NDM-1-producing Enterobacteriaceae isolate N9 after 16 to 20 hrs by broth microdilution method; format: functional; procedure, shortened: as §1

Compound | Activity [1] | MIC [2] | MIC [3] | MBC [4] | MIC [5] | MIC [6] | MIC [7] | MIC [8] | MIC [9] | MIC [10] | MIC [11] | Activity [12] | MIC [13] | Ratio [14] | MIC [15] | MIC [16] | MIC [17] | MBC [18] | MIC [19] | MIC [20] | further results
CCCCCCCCCN(CCCCCCCCC)C(=O)[C@@H](N)CCCCN.Cl.Cl | Active | 2 µg/mL | 2 µg/mL | 4 to 8 µg/mL | 2 µg/mL | 1 µg/mL | 2 µg/mL | 2 µg/mL | 1 µg/mL | 2 µg/mL | 2 µg/mL | Active | 2 µg/mL | 1 - 2 | 2 µg/mL | 2 µg/mL | 0.5 µg/mL | 16 µg/mL | 2 µg/mL | 1 µg/mL | Activity [21]: inactive; MIC [22]: 1 µg/mL; MIC [23]: 1 µg/mL; Ratio [24]: 8 - 16; MIC [25]: 2 µg/mL; MIC [26]: 2 µg/mL; MIC [27]: 2 µg/mL; MIC [28]: 1 µg/mL; HC50 at 1 h [29]: 133 µg/mL; MIC [30]: 1 µg/mL; MIC [31]: 2 µg/mL; MIC [32]: 2 µg/mL; MIC [33]: 4 µg/mL
CCCCCCCCN(CCCCCCCC)C(=O)[C@@H](N)CCCN=C(N)N.Cl.Cl.Cl | Active | 4 µg/mL | 8 µg/mL | 4 to 8 µg/mL | 1 µg/mL | 1 µg/mL | 4 µg/mL | 4 µg/mL | 0.5 µg/mL | 8 µg/mL | 8 µg/mL | Active | 4 µg/mL | 1 - 2 | 8 µg/mL | 4 µg/mL | 0.5 µg/mL | 16 µg/mL | 2 µg/mL | 1 µg/mL | Activity [21]: inactive; MIC [22]: 1 µg/mL; MIC [23]: 1 µg/mL; Ratio [24]: 8 - 16; MIC [25]: 4 µg/mL; MIC [26]: 4 µg/mL; MIC [27]: 4 µg/mL; MIC [28]: 1 µg/mL; HC50 at 1 h [29]: 124 µg/mL; MIC [30]: 0.5 µg/mL; MIC [31]: 8 µg/mL; MIC [32]: 4 µg/mL; MIC [33]: 8 µg/mL
CCCCCCCCCCN(CCCCCCCCCC)C(=O)[C@@H](N)CCCN=C(N)N.Cl.Cl.Cl | Active | 4 µg/mL | 4 µg/mL | 4 to 8 µg/mL | 2 µg/mL | 2 µg/mL | 4 µg/mL | 4 µg/mL | 2 µg/mL | 4 µg/mL | 4 µg/mL | Active | 4 µg/mL | 1 - 2 | 4 µg/mL | 4 µg/mL | 2 µg/mL | 16 µg/mL | 8 µg/mL | 2 µg/mL | Activity [21]: inactive; MIC [22]: 2 µg/mL; MIC [23]: 2 µg/mL; Ratio [24]: 8 - 16; MIC [25]: 4 µg/mL; MIC [26]: 4 µg/mL; MIC [27]: 4 µg/mL; MIC [28]: 2 µg/mL; HC50 at 1 h [29]: 87 µg/mL; MIC [30]: 2 µg/mL; MIC [31]: 4 µg/mL; MIC [32]: 4 µg/mL; MIC [33]: 8 µg/mL
